Published values of several laboratories.
Target: Dual specificity mitogen-activated protein kinase kinase 3 (MAP2K3, Homo sapiens, UniProt P46734)
Residues used in one study (P46734 1-347): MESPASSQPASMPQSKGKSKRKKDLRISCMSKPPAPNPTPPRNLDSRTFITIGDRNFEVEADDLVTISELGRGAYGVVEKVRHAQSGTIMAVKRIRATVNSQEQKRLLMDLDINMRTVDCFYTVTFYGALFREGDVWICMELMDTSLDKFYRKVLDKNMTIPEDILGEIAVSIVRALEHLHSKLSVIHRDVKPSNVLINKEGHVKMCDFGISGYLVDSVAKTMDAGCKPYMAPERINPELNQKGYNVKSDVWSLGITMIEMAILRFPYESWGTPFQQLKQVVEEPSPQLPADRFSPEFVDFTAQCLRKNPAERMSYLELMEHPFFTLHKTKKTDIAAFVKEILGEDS

Structure (SMILES) | observed | method | concentration | remaining binding [%]
O=C(c1ccc(Nc2ncc(Cl)c(-c3ccc(Cl)s3)n2)cc1)N1CCC(N2CCCC2)CC1 | binding | competition with immobilised ligand | 1 µM | 15
F[C@@H]1CCN(c2nccc(-c3cnn4ncccc34)n2)C1 | binding | – | 1 µM | 83
CCCOc1ccc([C@H]2[C@H](C(=O)O)[C@@H](c3ccc4c(c3)OCO4)CN2CC(=O)Nc2c(CC)cccc2CC)cc1 | cell-free assay | competition with immobilised ligand | 1 µM | 60
FC(F)(F)Oc1cccc(-c2cnc3ccc(-c4ccncc4)nn23)c1 | cell-free assay | competition with immobilised ligand | 5 µM | 35
N[C@H]1CCN(c2nccc(-c3cnn4ncccc34)n2)C1 | binding | – | 1 µM | 67
Cn1nc(C(F)(F)F)cc1-c1cnc(N2CCc3cc(S(=O)(=O)Nc4c(F)cc(Cl)cc4F)cc(N4CCCC4=O)c32)nc1 | cell-free assay | competition with immobilised ligand | 1 µM | 82
O=C(NCCCN1CCOCC1)c1ccc(Nc2ncc(Cl)c(-c3ccc(Cl)s3)n2)cc1 | binding | competition with immobilised ligand | 1 µM | 51
CN(CCCC(F)(F)F)c1nccc(-c2cnn3ncccc23)n1 | binding | – | 1 µM | 99
c1ccc(N2CCN(Cc3nc4ccccc4[nH]3)CC2)nc1 | binding | competition with immobilised ligand | 1 µM | 96
C=CC(=O)N1CCC(C(=O)NCC(=O)N2CCN(c3nc(-c4cnc(N)nc4C(F)F)nc(N4CCOCC4)n3)CC2)CC1 | binding | competition with immobilised ligand | 1 µM | 59
CO[C@@H](C)c1c(Nc2ccc([C@H](N(C)C(=O)C3CCS(=O)(=O)CC3)C(F)(F)F)cc2)cnc2cc(Cl)nn12 | cell-free assay | competition with immobilised ligand | 1 µM | 93
O=C(Nc1c[nH]nc1C(=O)NC1CCNCC1)c1cc(F)cc(F)c1 | binding | competition with immobilised ligand | 1 µM | 100
CC1CCCN1c1nccc(-c2cnn3ncccc23)n1 (stereo not shown) | binding | – | 1 µM | 84
COc1cnc(Nc2cccc(S(N)(=O)=O)c2)nc1N1CCN(c2ccccc2)C(=O)C1 | binding | competition with immobilised ligand | 1 µM | 84
FC(F)(F)c1ccc2c(c1)nc(-c1cccnc1)n2C1CC1 | cell-free assay | competition with immobilised ligand | 1 µM | 100
CN(C)c1nccc(-c2cnn3ncccc23)n1 | binding | – | 1 µM | 51
CNC(=O)[C@@H]1CC[C@@H](n2c(-c3ccc4cnccc4c3)nc3ccc(C(=O)NCc4cccc(C(N)=O)c4)cc32)C1 | binding | competition with immobilised ligand | 1 µM | 98
O=C(NCCCN1CCOCC1)c1ccc(Nc2nccc(-c3cc4ccccc4s3)n2)cc1 | binding | competition with immobilised ligand | 1 µM | 47
O=C(NCc1ncc(C(F)(F)F)cc1Cl)c1ccc2c(c1)C1(CCS(=O)(=O)CC1)[C@@H](C1CC1)N2S(=O)(=O)c1ccc(F)cc1 | cell-free assay | competition with immobilised ligand | 1 µM | 73
CN(C)c1ncc(F)c(-c2cnn3ncccc23)n1 | binding | – | 1 µM | 78
N#CC1(c2ccccn2)CCN(Cc2cc(C(=O)N3CCCC3)c(=O)n3ccccc23)CC1 | cell-free assay | competition with immobilised ligand | 1 µM | 81
Cc1cnn2ncc(-c3ccnc(N(C)C)n3)c2c1 | binding | – | 1 µM | 83
